# Experimental data taken from ChEMBL document CHEMBL3808340, “Development of Novel 1,2,3,4-Tetrahydroquinoline Scaffolds as Potent NF-κB Inhibitors and Cytotoxic Agents” (ACS Med Chem Lett, 2016).
# Assays:
# [1] = Cytotoxicity against human PC3 cells after 72 hrs by sulforhodamine B assay; type: functional; conditions: PC-3, 72 h
# In short: (§1)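 Sulforhodamine B staining following the NCI (USA) protocol was used to estimate cell number indirectly in six human cancer lines. GI50 is the concentration giving a 50% decrease in net cell growth, reported as the mean of three experiments.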
# ACHN = assay: Cytotoxicity against human ACHN cells after 72 hrs by sulforhodamine B assay; type: functional; in short: as §1
# [2] = Cytotoxicity against human HCT15 cells after 72 hrs by sulforhodamine B assay; type: functional; conditions: HCT-15, 72 h; in short: as §1
# MDA-MB-231 = assay: Cytotoxicity against human MDA-MB-231 cells after 72 hrs by sulforhodamine B assay; type: functional; conditions: MDA-MB-231, 72 h; in short: as §1
# NCI-H23 = assay: Cytotoxicity against human NCI-H23 cells after 72 hrs by sulforhodamine B assay; type: functional; conditions: NCI-H23, 72 h; in short: as §1
# RAW264.7 = assay: Inhibition of LPS-induced NFkappaB (unknown origin) transcriptional activity expressed in mouse RAW264.7 cells at 100 uM incubated for 16 hrs by SEAP based reporter gene assay relative to control; type: cell-based
# [3] = Cytotoxicity against human NUGC3 cells after 72 hrs by sulforhodamine B assay; type: functional; conditions: NUGC-3, 72 h; in short: as §1
# [4] = Inhibition of LPS-induced NFkappaB (unknown origin) transcriptional activity expressed in mouse RAW264.7 cells incubated for 16 hrs by SEAP based reporter gene assay; type: cell-based; conditions: RAW264.7, 16 h
# Homo sapiens [5] = organism: Homo sapiens; assay: Potency index, ratio of KL-1156 IC50 to compound IC50 for LPS-induced NFkappaB (unknown origin) transcriptional activity expressed in mouse RAW264.7 cells; type: cell-based
# Homo sapiens [6] = organism: Homo sapiens; assay: Potency index, ratio of PDTC IC50 to compound IC50 for LPS-induced NFkappaB (unknown origin) transcriptional activity expressed in mouse RAW264.7 cells; type: cell-based
IC50 [4] [µM],SMILES,GI50 [1] [µM],GI50 (ACHN) [µM],GI50 [2] [µM],GI50 (MDA-MB-231) [µM],GI50 (NCI-H23) [µM],inhibition (RAW264.7) [%],GI50 [3] [µM],Ratio IC50 (Homo sapiens [5]),Ratio IC50 (Homo sapiens [6])
,CCC(=O)N1c2ccccc2CCC1C(=O)Nc1ccccc1C(F)(F)F (stereo not given),> 80,> 80,> 80,> 80,> 80,43,> 80,,
60,O=C(Nc1ccccc1)C1CCc2ccccc2N1 (stereo not given),110,72.9,109,108,97.1,85,59,,
68,O=C(Nc1ccc(C(F)(F)F)cc1)C1CCc2ccccc2N1 (stereo not given),20.3,25,17.6,24.2,25.8,79,18.6,,
,CCCC(=O)N1c2ccccc2CCC1C(=O)Nc1ccccc1O (stereo not given),72.5,50.6,58.3,38,43.1,41,35.4,,
,COc1ccc(NC(=O)c2ccc3ccccc3n2)cc1,,,,,7.65,,,,
27,CCCCCCCCC(=O)N1c2ccccc2CCC1C(=O)Nc1ccccc1C(F)(F)F (stereo not given),4.32,8.33,7.7,3.35,4.22,63,6.18,,
1.4,O=C(Nc1ccccc1O)C1CCc2ccccc2N1C(=O)c1ccccc1 (stereo not given),5.69,4.26,3.83,4.21,3.49,> 100,3.78,37,26
26,O=C(Nc1cc(C(F)(F)F)cc(C(F)(F)F)c1)C1CCc2ccccc2N1 (stereo not given),8.12,8.19,8.7,8.27,8.41,> 100,8.76,,
,O=C(Nc1ccc(O)cc1)c1ccc2ccccc2n1,,,,,102,,,,
26,O=C(Nc1ccccc1C(F)(F)F)C1CCc2ccccc2N1 (stereo not given),53.3,57.6,40.4,45.5,56.8,> 100,39.3,,
34,COc1ccc(NC(=O)C2CCc3ccccc3N2)cc1 (stereo not given),56.9,38,50.2,51.4,55.7,> 100,51.9,,
78,O=C(Nc1ccccc1O)C1CCc2ccccc2N1C(=O)c1cccc(Cl)c1 (stereo not given),23.3,17.2,23.1,10.6,11.6,58,11,,
,O=C(Nc1ccccc1C(F)(F)F)C1CCc2ccccc2N1C(=O)c1ccccc1 (stereo not given),5.56,8.09,6.5,5.29,6.34,44,8.12,,
,CC(=O)N1c2ccccc2CCC1C(=O)Nc1ccccc1O (stereo not given),70.7,50.7,54.5,89.6,65.7,19,49.7,,
0.9,O=C(Nc1ccccc1C(F)(F)F)C1CCc2ccccc2N1C(=O)c1ccccc1Cl (stereo not given),5.14,3.9,4.22,2.53,2.15,82,2.73,58,41
,CC(=O)N1c2ccccc2CCC1C(=O)Nc1ccccc1C(F)(F)F (stereo not given),> 80,> 80,> 80,> 80,> 80,32,> 80,,
95,CCCC(=O)N1c2ccccc2CCC1C(=O)Nc1ccccc1C(F)(F)F (stereo not given),> 70,> 70,> 70,> 70,> 70,51,> 70,,
65,O=C(Nc1ccc(O)cc1)C1CCc2ccccc2N1 (stereo not given),> 100,> 100,> 100,> 100,> 100,64,> 100,,
20,CCCC(=O)N1c2ccccc2CCC1C(=O)Nc1cc(C(F)(F)F)cc(C(F)(F)F)c1 (stereo not given),18.6,13.9,21.9,15.2,15,88,14.4,,
20,O=C(Nc1cc(C(F)(F)F)cc(C(F)(F)F)c1)C1CCc2ccccc2N1C(=O)c1ccc(Cl)cc1 (stereo not given),4.23,2.57,2.22,2,0.889,92,1.66,,
